In the RNAGym collection of RNA variant scans (doi:10.1126/science.aae0568):
This sample holds only a part of the variants without activity.

B1: tRNA (parent)
chain: GUUCCGUUGGCGUAAUGGUAACGCGUCUCCCUCCUAAGGAGAAGACUGCGGGUUCGAGUCCCGUACGGAACG

Variants of: B1
Test: yeast fitness relative to wild type (ratio to wild type); higher = fitter; tRNA-Arg(CCU), competitive growth, 37 C, YPD
Method in brief: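 A pool of Saccharomyces cerevisiae strains, each with a tRNA-Arg(CCU) gene variant at the native genomic locus, was competed in YPD at 37°C for 24 hours across six parallel replicates. The variants had been chemically synthesised at a 3% per-site mutation rate over 69 sites, and gene amplicons before and after competition were read by 100-nucleotide paired-end sequencing. Darwinian fitness relative to wild type rested on changes in genotype frequencies. Genotypes required ≥ 100 starting reads, and estimates < 0.5 were set to 0.5.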

Variant	yeast fitness
U3A A21C	0.768
U3A A21G	0.926
U3A A21U	0.71
U2G G10C A43C	≤ 0.5
U3A C4A U16A A36C G48A G67A	≤ 0.5
U3A C4A U8C C30U A45C G52C	≤ 0.5
U3A C11U C55G C60G	≤ 0.5
U3A A21U G23C A43C	≤ 0.5
U3A A21G C31A G48C	≤ 0.5
U2G U13A U28A G39A G48A C61G C66G	≤ 0.5
U3A A42G	0.73
U3A A42C	0.72
U3A C4U U7A C24U U35C C49U C61G	≤ 0.5
U2G U26A G52A	≤ 0.5
U3A A20U	0.834
U3A A20G	1
U2G U16C C27U U35C	≤ 0.5
U3A A15G U47G	0.794
U3A C11U U13C C31A	≤ 0.5
U2G G48C G52C C62G	0.541
U3A C4U U7A C24U	≤ 0.5

Variant	yeast fitness
U3A C4U U7A C24U C46G A65G	≤ 0.5
U3A C22G C33G G51A	≤ 0.5
U2G G23C G58A	≤ 0.5
U3A A20G C22U G44C	≤ 0.5
U3A A45G	1
U3A A45C	0.88
U2G U19A A69U	0.551
U3A A14C A20C U28A C29G U32C G39A A57C	≤ 0.5
U2G G51A C60U	≤ 0.5
U3A C4A U8C C31U A37U G48C C66U	≤ 0.5
U2G G68U	0.835
U2G U16G A21U C33A C66G	≤ 0.5
U2G U3A C5U U7C U8A A20C U35C A37U A57C	0.565
U2G G63C	0.694
U2G G25C G52A A57C A70C	≤ 0.5
U2G U19A C46U	≤ 0.5
U3A A21C C49G	≤ 0.5
U2G U47C	0.992
U2G G12A U13A G25C U28A C33A G67U	≤ 0.5
U3A C5A G12C G25A C30U A69C	≤ 0.5
U2G U8C	0.891

Variant	yeast fitness
U3A A21C C24G C62U	0.526
U3A C22G C30U U32G U53C G68C A70G	≤ 0.5
U3A A15C C66U	0.659
U3A C4U G10C C33G G52C	≤ 0.5
U3A C5A G6C A14C G48C C55U G63U	≤ 0.5
U3A C5A G67A	0.548
U3A A21G U28A A42C A57G C66A	0.733
U3A A20C U32A A65U	≤ 0.5
U3A C4U A70G	0.59
U3A C4U A37G A40U	≤ 0.5
U3A C4G G6A U26G A70U	≤ 0.5
U2G U7G A43C A45U C60A	≤ 0.5
U3A C4U U13A A36U C66U	0.641
U3A C5G C55U G67C	0.599
U3A C4U U13A A36U C62A C66U	≤ 0.5
U3A A20C U32A A70G	≤ 0.5
U3A A20C A21G C61A	0.514
U3A A15C C22G U32C G41A	≤ 0.5
U3A C5G G10A C31U C33G G48C	≤ 0.5
U2G G6C C11U C27U G63C	≤ 0.5
U3A A14U C62U	0.79

Variant	yeast fitness
U3A A57G A69U	0.983
U3A C4A U19C C27U C46A C62G A69U	≤ 0.5
U2G G9C C60A	≤ 0.5
U2G G39A G51A	≤ 0.5
U3A C5U A42C A43U G56C C66U	≤ 0.5
U3A C5U A21G A43C	0.526
U2G G10C G63A	≤ 0.5
U2G G9C A14C A36U C46A C62G	≤ 0.5
U3A A40C	0.635
U3A A40G	0.888
U3A A21G C46A	0.695
U3A A14G G58C	0.753
U2G U54C C62G A70U	≤ 0.5
U2G G25A A65C	0.637
U3A A15G U35C G52A G58C C66U	≤ 0.5
U2G G18A A40C G68C	≤ 0.5
U2G G18C C29G C30A C34G G48C	0.604
U2G U7C	0.772
U3A A14U	0.731
U2G G48A	0.94
U2G G48C	0.849
